Results taken from ChEMBL document CHEMBL1124451, “[(1H-imidazol-1-yl)methyl]- and [(3-pyridinyl)methyl]pyrroles as thromboxane synthetase inhibitors” (J Med Chem, 1989).

Key:
Homo sapiens [1] = organism: Homo sapiens; test: Relative potency to inhibit ADP-induced aggregation of human platelet rich plasma compared to that of dazoxiben, in vitro using pig aortal microsomes.; format: functional; settings: Aorta
Homo sapiens [2] = organism: Homo sapiens; test: In vitro inhibition of ADP-induced aggregation of human platelet rich plasma in the presence of pig aortal microsomes.; format: functional; settings: Aorta
Outline: (§1)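 Human citrated blood (0.38% citrate final), PRP by centrifugation at 200g, room temperature. Drug added to 1.0 mL PRP, 2 min at 37 °C with stirring (500 rpm), then pig aortal microsomes 3 min; microsome amount set by the dazoxiben standard. Aggregation induced by 5 μM ADP (final), read turbidimetrically.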

[3] = target: T1, Thromboxane-A synthase (Homo sapiens) (UniProt P24557); test: Relative potency of thromboxane A2 synthetase as reduced ADP-induced aggregation of human platelet rich plasma compared to dazoxiben; format: functional, cell-free
T1 sequence (whole entry): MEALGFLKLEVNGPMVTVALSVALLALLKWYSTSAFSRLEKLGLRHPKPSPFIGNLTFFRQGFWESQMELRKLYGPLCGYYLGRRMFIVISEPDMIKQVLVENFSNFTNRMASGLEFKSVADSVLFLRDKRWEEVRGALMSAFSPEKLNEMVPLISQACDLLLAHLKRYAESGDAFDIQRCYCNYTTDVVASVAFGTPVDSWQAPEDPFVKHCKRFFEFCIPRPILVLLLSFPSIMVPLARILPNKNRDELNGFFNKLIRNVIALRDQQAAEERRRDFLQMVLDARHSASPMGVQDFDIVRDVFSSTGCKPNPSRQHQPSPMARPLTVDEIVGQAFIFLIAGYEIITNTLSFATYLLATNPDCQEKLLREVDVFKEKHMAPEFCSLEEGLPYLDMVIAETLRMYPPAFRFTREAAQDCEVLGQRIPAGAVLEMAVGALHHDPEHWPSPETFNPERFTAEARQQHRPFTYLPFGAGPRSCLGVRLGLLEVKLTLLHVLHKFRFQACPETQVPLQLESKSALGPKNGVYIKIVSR

Mus musculus [4] = test: Activity at 10 mg/kg given intravenously against mortality in a pulmonary thromboembolism model in mice (10 animals) at -3h; format: functional; settings: route intravenous
Outline: (§2)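 Male Swiss-Webster mice (22-26 g); test material given iv in 0.2 mL CMC before challenge (mostly at -3 h, one group at -1 h). At hour 0, collagen extract plus epinephrine hydrochloride given iv in 0.2 mL 0.9% saline via tail vein. The collagen amount was set per lot as the minimum giving 90-100% mortality in CMC-vehicle controls. Readout: % surviving at 24 h.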

Homo sapiens [5] = organism: Homo sapiens; test: Relative potency to inhibit ADP-induced aggregation of human platelet rich plasma compared to that of dazoxiben, in vitro using pig aortal microsomes; format: functional; settings: Aorta
Homo sapiens [6] = organism: Homo sapiens; test: In vitro inhibition of ADP-induced aggregation of human platelet rich plasma in the presence of pig aortal microsomes; format: functional; settings: Aorta; outline: as §1
Mus musculus [7] = test: Activity at 10 mg/kg […] against mortality in a pulmonary thromboembolism model in mice (10 animals) at -5h following oral administration; format: functional
Outline: (§3)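 Male Swiss-Webster mice (22-26 g), 10 per group (one group of 9); test material given po in 0.2 mL CMC at -1, -3, -5 or -18 h before challenge. At hour 0, collagen extract plus epinephrine hydrochloride given iv via tail vein in 0.9% saline. The collagen amount was titrated per lot to 90-100% mortality in vehicle controls. Readout: % surviving at 24 h.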

Mus musculus [8] = test: Activity at 10 mg/kg […] against mortality in a pulmonary thromboembolism model in mice (10 animals) at -1h following oral administration; format: functional; outline: as §3
Mus musculus [9] = test: Activity at 10 mg/kg […] against mortality in a pulmonary thromboembolism model in mice (10 animals) at -7h following oral administration; format: functional
Mus musculus [10] = test: Activity at 10 mg/kg […] against mortality in a pulmonary thromboembolism model in mice (9 animals) at -3h following oral administration; format: functional; outline: as §3
Mus musculus [11] = test: Activity at 10 mg/kg […] against mortality in a pulmonary thromboembolism model in mice (10 animals) at -18h following oral administration; format: functional; outline: as §3
Mus musculus [12] = test: Activity at 20 mg/kg given intravenously against mortality in a pulmonary thromboembolism model in mice (10 animals) at -3h; format: functional; settings: route intravenous; outline: as §2

SMILES | Relative potency (Homo sapiens [1]) | IC50 (Homo sapiens [2]) [µM] | Relative potency [3] | further results
CCOC(=O)/C=C/c1cc(Cn2ccnc2)n(C)c1 | 1.2 | 1.8 |  | 
COC(=O)[C@@H]1CC1c1ccc(Cn2ccnc2)n1C (stereo partly drawn) |  |  | 0.22 | 
C/C(=C\c1ccc(Cn2ccnc2)[nH]1)C(=O)O |  |  | 0.24 | 
C/C(=C/c1ccc(Cc2cccnc2)n1C(C)C)C(=O)O |  |  | 0.9 | 
C/C(=C/c1cc(Cc2cccnc2)n(C(C)(C)C)c1)C(=O)O |  |  | 43 | survival at 10 mg/kg (Mus musculus [4]): 30%
CCOC(=O)/C(C)=C\c1ccc(Cn2ccnc2)n1C |  |  |  | Relative potency (Homo sapiens [5]): 0.08; IC50 (Homo sapiens [6]): 26 µM
Cc1c(Cn2ccnc2)c2ccccc2n1CCC(=O)O [DAZMEGREL] | 1 | 1.9 |  | survival at 10 mg/kg (Mus musculus [7]): 20%; survival at 10 mg/kg (Mus musculus [8]): 20%; survival at 10 mg/kg (Mus musculus [9]): 0%; survival at 10 mg/kg (Mus musculus [10]): 11%; survival at 10 mg/kg (Mus musculus [11]): 10%
C/C(=C/c1ccc(Cc2cccnc2)n1-c1ccccc1)C(=O)O |  |  | 0.08 | 
CCOC(=O)/C(C)=C\c1ccc(Cc2cccnc2)n1CC | 0.14 | 14 |  | 
CCOC(=O)/C(C)=C\c1ccc(Cn2ccnc2)[nH]1 | 0.31 | 8.1 |  | 
CCOC(=O)/C(C)=C\c1ccc(Cc2cccnc2)n1-c1ccccc1 | 0.01 | 180 |  | 
C/C(=C/c1ccc(Cc2cccnc2)n1C)C(=O)O |  |  | 46 | survival at 10 mg/kg (Mus musculus [4]): 0%; survival at 20 mg/kg (Mus musculus [12]): 30%
CCOC(=O)/C(C)=C\c1ccc(Cc2cccnc2)n1CC(C)(C)C | 0.03 | 57 |  | 
